Compound activity deposited in PubChem by several laboratories.
UHRF1 MBD2 ctr: blocks human UHRF1 binding to methylated DNA | Q96T88 | UHRF1 binding to methylated oligo, TR-FRET | inhibition, % at 4.4 µM | 370,000 compounds, 0.75% hits; in the data active = inhibition above about 21%;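 also: UHRF1 SRA domain binding a hemimethylated CpG hairpin DNA probe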
Target sequence (Q96T88 whole entry, looked up, the tested form may be a part): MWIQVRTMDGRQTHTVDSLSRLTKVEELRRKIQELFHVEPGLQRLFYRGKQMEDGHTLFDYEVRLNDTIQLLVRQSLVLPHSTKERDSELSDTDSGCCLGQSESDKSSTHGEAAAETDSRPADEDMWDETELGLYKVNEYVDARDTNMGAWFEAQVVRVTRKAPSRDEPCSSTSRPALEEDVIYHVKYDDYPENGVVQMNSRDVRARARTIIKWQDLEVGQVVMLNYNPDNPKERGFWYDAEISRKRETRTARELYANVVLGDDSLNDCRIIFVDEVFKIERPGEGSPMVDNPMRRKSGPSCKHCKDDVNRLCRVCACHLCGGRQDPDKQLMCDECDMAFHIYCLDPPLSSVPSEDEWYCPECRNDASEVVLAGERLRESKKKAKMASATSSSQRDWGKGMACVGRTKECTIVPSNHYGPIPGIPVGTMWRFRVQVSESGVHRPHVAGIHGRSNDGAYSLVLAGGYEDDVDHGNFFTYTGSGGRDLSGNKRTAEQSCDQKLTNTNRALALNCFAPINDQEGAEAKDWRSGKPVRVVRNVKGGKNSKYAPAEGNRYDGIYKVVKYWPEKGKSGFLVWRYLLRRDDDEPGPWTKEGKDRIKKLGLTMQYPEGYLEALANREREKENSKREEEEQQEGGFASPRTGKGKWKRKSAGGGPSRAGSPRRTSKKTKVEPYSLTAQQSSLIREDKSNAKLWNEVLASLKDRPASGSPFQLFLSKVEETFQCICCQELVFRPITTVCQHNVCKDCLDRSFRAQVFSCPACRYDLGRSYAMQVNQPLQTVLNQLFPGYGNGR
CSN inh: inhibitors of human CSN-mediated cullin deneddylation; Q92905; Purified CSN, SCF-Nedd8-OG deneddylation, fluorescence polarization; inhibition, % at 12.5 µM; 360,000 compounds, 0.38% hits;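 active = pattern-corrected inhibition above about 35%, with an unprinted fluorescence ratio check between 0.5 and 1.5, limit read from the data, passing the limit was not always enough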
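Assay system: purified human Csn5 enzyme expressed in HEK293T cells; measure: % inhibition; also added: SCFSkp2-Nedd8OG substrate at 10 nM final; technique: fluorescence polarization; times: reaction 90 min, room temperature; medium: Tris buffer pH 7.5, NaCl, DTT, Tween-20, trehalose, ovalbumin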
MBD2 DNA inh: MBD2-methylated oligo binding inhibition | 370,000 compounds, 0.31% hits | inhibition, % at 4.4 µM | Q9UBB5 | TR-FRET, MBD2 binding to methylated oligonucleotide; in the data active = inhibition above about 13%
ATG4B inhibitor: ATG4B (human) cysteine protease inhibition | ATG4B cleavage of LC3-PLA2, NBD-HPC fluorescence, 1 h | inhibition, % at 8.33 µM | 340,000 compounds, 0.51% hits; in the data active = inhibition above about 40%
LEDGF integ inh: blocks HIV-1 LEDGF/p75-dependent DNA integration; TR-FRET IN-LEDGF/p75 DNA integration, Eu/Cy5; inhibition, % at 3.7 µM; 370,000 compounds, 0.64% hits; AID 743269;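 active = inhibition above the screen-wide mean plus 3 SD, cut at about 13% in these data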;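 also: signal is the Cy5 over europium emission ratio at 671 and 618 nm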
rCAG RNA binder: molecules binding r(CAG) RNA repeats. r(CAG) RNA repeat, TO-PRO-1 dye displacement fluorescence. inhibition, % at 3 µM. 370,000 compounds, 1.3% hits;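 active = inhibition above the plate cutoff, the mean of all test compounds on that plate plus 3 SD, cut at about 35% in these data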;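 also: higher means more dye released from RNA so lower well fluorescence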
rCAG binder conf: r(CAG) RNA repeat binding, confirmation; shares compounds with rCAG RNA binder; AID 652065; 4,300 compounds, 70% hits; inhibition, % at 3 µM; TO-PRO-1 dye displacement fluorescence;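 active = inhibition above a per-plate cutoff, the mean inhibition of sample wells plus 3 SD, cut at about 35% in these data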;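 also: loss of TO-PRO-1 fluorescence as compound displaces dye from 1x1 AA loop RNA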
dCAG dye counter: DNA CAG dye complex inhibition counter-screen; shares compounds with rCAG RNA binder; d(CAG) DNA oligo TO-PRO-1 dye displacement, fluorescence; inhibition, % at 3 µM; 4,300 compounds, 94% hits;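 active = inhibition above its plate's cutoff, the mean test-well inhibition plus 3 SD, cut at about 4.8% in these data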;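 also: hits displace the dye from DNA and so lower well fluorescence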
Each line names hits and unclear results; the compound was inactive in the other large screens (follow-up assays come after a bar, where shown). Compounds with a hit are over-represented: about 3.1% of the library has one in this group of screens.

CC1(C(=O)NS(=O)(=O)c2cccc(Cl)c2)CCN1C(=O)C1(c2ccc(Cl)cc2)CCC1 (stereo unspecified)	rCAG RNA binder 61.2 (no result: ATG4B inhibitor) | rCAG binder conf 67.5 | dCAG dye counter 18.0
O=C(O)c1ccccc1NS(=O)(=O)c1ccc(N/N=C/c2ccc(O)c(O)c2)c([N+](=O)[O-])c1	rCAG RNA binder 92 | rCAG binder conf 91 | dCAG dye counter 70
O=C(O)c1ccccc1NS(=O)(=O)c1ccc(NN=Cc2cccc(Cl)c2)c([N+](=O)[O-])c1	rCAG RNA binder 59.4 | rCAG binder conf 89.6 | dCAG dye counter 67.9
O=C(O)c1cc(NC(=S)NC(=O)C(c2ccccc2)c2ccccc2)ccc1Cl	rCAG RNA binder 41 | rCAG binder conf inactive | dCAG dye counter 6.9
CCOc1ccc(C(=O)/C=C/Nc2ccc(S(=O)(=O)Nc3onc(C)c3C)cc2)cc1	rCAG RNA binder 42 | rCAG binder conf 64 | dCAG dye counter 25
Cc1cc(C)c(S(=O)(=O)Nc2nnc(C3CCCCC3)s2)c(C)c1	rCAG RNA binder 71.6 | rCAG binder conf 58.6 | dCAG dye counter 25.3
O=C1CSc2ccc(C(=O)N3CCCC(C(=O)N4CCCN(Cc5ccccc5)CC4)C3)cc2N1 (stereo unspecified)	none (no result: CSN inh, ATG4B inhibitor)
CC1(C(=O)NS(=O)(=O)c2cccc(Cl)c2)CCN1C(=O)Cc1ccsc1 (stereo unspecified)	none (no result: ATG4B inhibitor)
O=C(NNC(=O)C1CC1)c1cc(Br)c(Br)s1	rCAG RNA binder 35.5 | rCAG binder conf 37.0 | dCAG dye counter 12.7
COc1ccccc1NS(=O)(=O)c1cc(NC(=O)c2sc3cc(Cl)ccc3c2Cl)ccc1C	none
COc1cc(/C=C/C(=O)O)cc(S(=O)(=O)Nc2cc(C(F)(F)F)ccc2N2CCOCC2)c1OC	rCAG RNA binder 41.0 | rCAG binder conf inactive | dCAG dye counter 5.8
CC(C)CCN(C)C1CCN(C(=O)Nc2ccccc2)CC1	none (no result: CSN inh, ATG4B inhibitor)
O=C(N[C@@H](Cc1ccc(Br)cc1)C(=O)O)OCC1c2ccccc2-c2ccccc21	rCAG RNA binder 39.2 | rCAG binder conf 69.3 | dCAG dye counter 27.5
CCOc1ccc2c(c1)c(N=Nc1cccc(C(=O)O)c1)c(O)n2C	none
O=C(O)c1ccc(Nc2nc3ccccc3nc2NS(=O)(=O)c2ccc(F)cc2)cc1	rCAG RNA binder 40.6 | rCAG binder conf 53.3 | dCAG dye counter 21.1
COC(=O)[C@]12C[C@H](CC(=O)N3CCOCC3)C(=O)N(Cc3ccco3)C1=C[C@H](C(C)C)O[C@@H]2C1CC1	none (no result: CSN inh, ATG4B inhibitor)
COc1ccc([C@@H]2CC=C(C(=O)O)[C@H](c3cccc(Cl)c3)N2S(=O)(=O)c2ccc(C)cc2)cc1OC	rCAG RNA binder 38.9 | rCAG binder conf inactive | dCAG dye counter 7.0
Cc1cc(/C=N/NC(N)=S)c(C)n1-c1ccc(Br)cc1	none
CCCOc1ccc(C(=O)Nc2ccc(S(=O)(=O)Nc3onc(C)c3C)cc2)cc1	rCAG RNA binder 48.7 | rCAG binder conf inactive | dCAG dye counter 5.2
CCOc1ccccc1N(CC(=O)NCCc1ccc(OC)c(OC)c1)S(=O)(=O)c1ccccc1	rCAG RNA binder 43 | rCAG binder conf inactive | dCAG dye counter inactive
O=C(CSc1nnc(-c2cccnc2)n1Cc1ccco1)Nc1cc(Cl)ccc1F	none (no result: CSN inh, ATG4B inhibitor)
COc1cccc(C=NNC(=O)CSc2nc3ccccc3[nH]2)c1O	none (no result: CSN inh, ATG4B inhibitor)
CCCC[C@@H]1C=C(C(=O)O)[C@H](c2ccc(Cl)cc2)N1S(=O)(=O)c1ccc(C)cc1	rCAG RNA binder 58.4 | rCAG binder conf 54.3 | dCAG dye counter 20.1
